In brackets after ≈: the same amount, converted by molar mass.
Legend:
Streptococcus pyogenes = test: Antimicrobial activity against Streptococcus pyogenes by broth microdilution/CLSI method; assay type: functional
Escherichia coli [1] = test: Antimicrobial activity against Escherichia coli tolC- by broth microdilution/CLSI method; assay type: functional; settings: Escherichia coli; read-out: MIC
Staphylococcus aureus [2] = test: Antimicrobial activity against methicillin-sensitive Staphylococcus aureus by broth microdilution/CLSI method; assay type: functional; settings: Staphylococcus aureus; read-out: MIC
[3] = Percentage unbound in human plasma; assay type: ADME, cell-free
Streptococcus pneumoniae = test: Antibacterial activity against Streptococcus pneumoniae by broth microdilution/CLSI method; assay type: functional; settings: Streptococcus pneumoniae; read-out: MIC
Moraxella catarrhalis = test: Antimicrobial activity against Moraxella catarrhalis by broth microdilution/CLSI method; assay type: functional; settings: Moraxella catarrhalis; read-out: MIC
Haemophilus influenzae = test: Antimicrobial activity against Haemophilus influenzae by broth microdilution/CLSI method; assay type: functional; settings: Haemophilus influenzae; read-out: MIC
DNA gyrase subunit B = DNA gyrase subunit B (Staphylococcus aureus, UniProt P0A0K8); test: Inhibition of ATPase activity of Staphylococcus aureus GyrB
Chain of DNA gyrase subunit B (P0A0K8 whole entry): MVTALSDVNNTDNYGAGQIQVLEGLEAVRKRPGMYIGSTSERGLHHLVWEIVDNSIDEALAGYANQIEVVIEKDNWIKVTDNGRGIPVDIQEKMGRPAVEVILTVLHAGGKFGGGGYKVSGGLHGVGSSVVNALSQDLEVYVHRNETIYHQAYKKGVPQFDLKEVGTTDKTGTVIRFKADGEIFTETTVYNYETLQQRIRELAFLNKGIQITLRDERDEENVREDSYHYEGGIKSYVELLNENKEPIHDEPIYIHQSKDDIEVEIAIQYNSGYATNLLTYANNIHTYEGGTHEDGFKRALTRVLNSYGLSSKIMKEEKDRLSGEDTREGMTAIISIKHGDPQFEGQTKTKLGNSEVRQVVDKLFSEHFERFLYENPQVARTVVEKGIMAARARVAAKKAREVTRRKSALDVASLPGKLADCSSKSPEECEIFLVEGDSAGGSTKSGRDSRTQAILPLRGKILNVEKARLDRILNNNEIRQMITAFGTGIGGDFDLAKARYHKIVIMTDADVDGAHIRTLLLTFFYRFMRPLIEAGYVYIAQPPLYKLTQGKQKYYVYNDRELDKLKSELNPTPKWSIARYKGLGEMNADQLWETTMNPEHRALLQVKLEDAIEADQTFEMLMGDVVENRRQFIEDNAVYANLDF
Summary of the method: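 IC50 was determined against S. aureus GyrB in the routine screening assay. The enzyme concentration limits resolution below 10 nM.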

Escherichia coli [4] = test: Antimicrobial activity against wild-type Escherichia coli Eco523 by broth microdilution/CLSI method; assay type: functional; settings: Escherichia coli, Eco523; read-out: MIC
[5] = Octanol-phosphate buffer distribution coefficient, log D of the compound at pH 7.4 by shake flask method; assay type: physicochemical
[6] = Solubility of the compound; assay type: physicochemical
Staphylococcus aureus [7] = test: Antimicrobial activity against methicillin, quinolone-resistant Staphylococcus aureus by broth microdilution/CLSI method; assay type: functional; settings: Staphylococcus aureus; read-out: MIC
[8] = Ratio of MIC for methicillin, quinolone-resistant Staphylococcus aureus to fraction unbound in human plasma; assay type: ADME

| Compound | MIC (Streptococcus pyogenes) [mg/L] | MIC (Escherichia coli [1]) [mg/L] | MIC (Staphylococcus aureus [2]) [mg/L] | fraction unbound [3] | MIC (Streptococcus pneumoniae) [mg/L] | MIC (Moraxella catarrhalis) [mg/L] | MIC (Haemophilus influenzae) [mg/L] | IC50 (DNA gyrase subunit B) [µM] | MIC (Escherichia coli [4]) [mg/L] | logD [5] | solubility [6] [µM] | MIC (Staphylococcus aureus [7]) [mg/L] | Ratio [8] |
| --- | --- | --- | --- | --- | --- | --- | --- | --- | --- | --- | --- | --- | --- |
| CO[C@H]1CO[C@]2(CN(c3ncc(C(=O)O)s3)CC[C@H]2NC(=O)c2[nH]c(C)c(Cl)c2Cl)OC1 (relative stereo) | 0.063 (≈ 0.125 µM) | 1 (≈ 1.98 µM) | 4 (≈ 7.91 µM) | 0.053 | 0.063 (≈ 0.125 µM) | 0.13 (≈ 0.257 µM) | 1 (≈ 1.98 µM) | < 0.01 | > 64 | -0.18 | > 1000 | 4 (≈ 7.91 µM) |  |
| CO[C@H]1CN(c2nc(C(=O)O)c(C(N)=O)s2)CC[C@H]1NC(=O)c1[nH]c(C)c(Cl)c1Cl (racemic) |  | 1 (≈ 2.1 µM) | > 8 | 0.005 | 1 (≈ 2.1 µM) | 2 (≈ 4.2 µM) | > 8 | < 0.01 | > 8 | -0.63 |  |  | 160 |
| COC1(OC)CN(c2ncc(C(=O)O)s2)CC[C@H]1NC(=O)c1[nH]c(C)c(Cl)c1Cl | 0.25 (≈ 0.54 µM) | 0.5 (≈ 1.08 µM) | 2 (≈ 4.32 µM) | 0.018 | 0.13 (≈ 0.281 µM) | 0.5 (≈ 1.08 µM) | 1 (≈ 2.16 µM) | 0.014 | > 64 | 0.24 | > 1000 | 2 (≈ 4.32 µM) |  |
| CO[C@H]1CN(c2nc(-c3ncc[nH]3)c(C(=O)O)s2)CC[C@H]1NC(=O)c1[nH]c(C)c(Cl)c1Cl | 0.08 (≈ 0.16 µM) | < 0.06 | 0.63 (≈ 1.26 µM) | < 0.01 | < 0.06 | < 0.06 | 1 (≈ 2 µM) | < 0.01 | > 64 | > 2.5 | < 1 | 1 (≈ 2 µM) | 100 |
| Cc1[nH]c(C(=O)N[C@@H]2CCN(c3ncc(C(=O)O)s3)C[C@@H]2N=[N+]=[N-])c(Cl)c1Cl (racemic) | < 0.063 | < 0.063 | 0.13 (≈ 0.293 µM) | 0.038 | < 0.063 | < 0.063 | < 0.063 | < 0.01 | 32 (≈ 72 µM) | 0.53 | > 1000 | 0.25 (≈ 0.563 µM) |  |
| Cc1[nH]c(C(=O)N[C@@H]2CCN(c3ncc(C(=O)O)s3)CC23OCC2(CC2)CO3)c(Cl)c1Cl | < 0.063 | 1 (≈ 1.99 µM) | 0.5 (≈ 0.997 µM) | 0.012 | < 0.063 | < 0.063 | 0.13 (≈ 0.259 µM) | < 0.01 | > 64 | 0.88 | > 1000 | 0.5 (≈ 0.997 µM) |  |
| CO[C@H]1CN(c2nc(-c3nccs3)c(C(=O)O)s2)CC[C@H]1NC(=O)c1[nH]c(C)c(Cl)c1Cl | < 0.06 | 0.13 (≈ 0.252 µM) | < 0.06 | < 0.01 | < 0.06 | < 0.06 | 0.13 (≈ 0.252 µM) | < 0.0098 | 8 (≈ 15.5 µM) | 3.6 | 16 (≈ 8.26 µg/mL) |  | < 6.3 |
| CO[C@H]1CN(c2nc(-c3cncc(NCCN4CCN(C)CC4)n3)c(C(=O)O)s2)CC[C@H]1NC(=O)c1[nH]c(C)c(Cl)c1Cl | 0.031 (≈ 0.0475 µM) | 0.51 (≈ 0.781 µM) | 0.25 (≈ 0.383 µM) | 0.027 | 0.011 (≈ 0.0169 µM) |  | 1 (≈ 1.53 µM) | 0.0012 | 46 (≈ 70.5 µM) | 2 | 36 (≈ 23.5 µg/mL) | 0.58 (≈ 0.889 µM) | 21 |
| C#CCO[C@H]1CN(c2ncc(C(=O)O)s2)CC[C@H]1NC(=O)c1[nH]c(C)c(Cl)c1Cl | 0.016 (≈ 0.035 µM) | 0.13 (≈ 0.284 µM) | 0.25 (≈ 0.547 µM) | 0.03 | 0.016 (≈ 0.035 µM) | 0.016 (≈ 0.035 µM) | 0.13 (≈ 0.284 µM) | < 0.01 | > 8 | 0.44 | > 1000 | 0.25 (≈ 0.547 µM) |  |
| CO[C@H]1CN(c2nc(-c3csc(N)n3)c(C(=O)O)s2)CC[C@H]1NC(=O)c1[nH]c(C)c(Cl)c1Cl | < 0.06 | < 0.06 | < 0.06 | < 0.01 | < 0.06 | < 0.06 | 0.5 (≈ 0.941 µM) | < 0.0098 | 4 (≈ 7.53 µM) | 3 | < 1 |  | < 6.3 |
| COCc1nc(N2CC[C@@H](NC(=O)c3[nH]c(C)c(Cl)c3Cl)[C@@H](OC)C2)sc1C(=O)O |  | 0.5 (≈ 1.05 µM) | 0.5 (≈ 1.05 µM) | 0.034 | 0.12 (≈ 0.251 µM) | 0.063 (≈ 0.132 µM) | 0.35 (≈ 0.733 µM) | < 0.01 | > 8 | 0.44 | > 1000 | 1 (≈ 2.09 µM) | 29 |
| CO[C@H]1CO[C@@]2(CN(c3ncc(C(=O)O)s3)CC[C@H]2NC(=O)c2[nH]c(C)c(Cl)c2Cl)OC1 (relative stereo) | 0.063 (≈ 0.125 µM) | 1 (≈ 1.98 µM) | 4 (≈ 7.91 µM) | 0.053 | 0.063 (≈ 0.125 µM) | 1 (≈ 1.98 µM) | 2 (≈ 3.96 µM) | < 0.01 | > 64 | 0.15 | > 1000 | 8 (≈ 15.8 µM) |  |

From ChEMBL document CHEMBL3352173, “Optimization of pyrrolamide topoisomerase II inhibitors toward identification of an antibacterial clinical candidate (AZD5099)” (J Med Chem, 2014)
